Results as given in paper PMC12413468 (Communications Biology, 2025).

Legend:
[1] = tested on: A549 cells stably expressing TSC22D1-mNeonGreen; experiment: TSC22D1-mNeonGreen localization, A549 cells; assay type: cell-based, human; settings: A549, WNK463 1 µM, 24 h
Outline: (§1)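 Stable lines came from a lentiviral vector carrying long-isoform TSC22D1 with a C-terminal mNeonGreen tag, transfected with Lipofectamine 3000. Cells were puromycin-selected and sorted by flow cytometry. Pan-WNK inhibitor was applied at 1 µM for 24 h. Cells on coverslips were fixed (4% PFA, 15 min, RT), permeabilised (0.1% Triton X-100, 4.5 min), blocked with 10% goat serum, stained with antibodies and Alexa secondaries (1:500), mounted with DAPI and imaged by confocal microscopy. In A549, endogenous OSR1 was co-stained.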

[2] = tested on: Cavin1 Tyr156 phosphorylation in HDMEC; experiment: Cavin1 Tyr156 phosphorylation, immunoblot in HDMEC; assay type: cell-based, human; settings: WNK1 siRNA 72 h or WNK463 1 µM 18 h
Outline: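 HDMEC were grown in MCDB 131 with 10% FBS, 10 mM L-glutamine, 10 ng/ml EGF, 1 ug/mL hydrocortisone and penicillin/streptomycin, at 37 °C and 5% CO2. Lysates were made directly in SDS/β-mercaptoethanol sample buffer and immunoblotted for phospho-Cavin1 Tyr156 and total Cavin1. Data are means ± SEM; unpaired two-tailed t-test.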

[3] = tested on: HEK293T cells stably expressing TSC22D1-mNeonGreen; experiment: TSC22D1-mNeonGreen localization, HEK293T cells; assay type: cell-based, human; settings: WNK463 1 µM, 24 h, confocal microscopy, n=1
Outline: as §1

[4] = tested on: TSC22D family mRNA in HDMEC; experiment: qPCR of TSC22D family members in HDMEC; assay type: cell-based, human; settings: 1 µM WNK463, 14 hours, two replicates
[5] = tested on: phospho-SPAK Ser373/phospho-OSR1 Ser325 in HDMEC; experiment: phospho-SPAK/phospho-OSR1 immunoblot in HDMEC; assay type: cell-based, human; settings: WNK463 1 µM 18 h, unlike OSR1
Outline: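 Endothelial cells (HDMEC) were kept in MCDB 131 with 10% FBS, 10 mM L-glutamine, 10 ng/ml EGF, 1 ug/mL hydrocortisone and antibiotics, at 37 °C and 5% CO2. Pan-WNK inhibitor was given at 1 µM for 18 h. Cells were harvested in SDS/DTT/β-mercaptoethanol sample buffer, then immunoblotted with an antibody recognising phospho-SPAK Ser373/phospho-OSR1 Ser325. Results are means ± SEM, compared by unpaired two-tailed t-test.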

[6] = tested on: 3xFLAG-OSR1 / endogenous TSC22D1; assay type: binding, human; settings: HEK293T cells, 50 µM CCT blocking peptide, n = 3
Outline: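 HEK293T cells were grown in DMEM with 10% FBS and expressed 3xFLAG-OSR1. Endogenous TSC22D1 was co-immunoprecipitated and detected by immunoblot. Three independent experiments.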

Compound | TSC22D1 puncta ([1]; confocal microscopy, n = 3) | localization of endogenous OSR1 ([1]; immunofluorescence) | total Cavin1 protein amount [2] | TSC22D1 puncta [3] | mRNA amounts of TSC22D family members [4] | phosphorylation of SPAK [5] | association of endogenous TSC22D1 with 3xFLAG-OSR1 [6]
CC(C)(C)NC(=O)c1cncn1C1CCN(c2ccc(-c3nnc(C(F)(F)F)o3)cn2)CC1 [WNK463] | induced TSC22D1 puncta | colocalized in puncta with tagged TSC22D1 | little change | induced TSC22D1 puncta | altered mRNA amounts of TSC22D family members | resistant | 
NH3^+-SAGRRFIVSPVPE-COO^− [SAGRRFIVSPVPE (WT)] |  |  |  |  |  |  | prevented their association
